IC50 data for seven compounds are collected here from ChEMBL document CHEMBL3596176, “Geleganidines A-C, Unusual Monoterpenoid Indole Alkaloids from Gelsemium elegans” (J Nat Prod, 2015).

One assay deals with MCF7. Description: Cytotoxicity against human MCF7 cells assessed as inhibition of cell growth after 72 hrs by MTT assay. The format is functional, cell-based. To be noted: MCF7, 72 h. The method in brief: (§1)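 Cells kept in RPMI 1640 plus 10% FBS at 37 °C in humidified 5% CO2. Seeded for 24 h, then exposed to a range of compound concentrations for 72 h. MTT (5 mg/mL solution) added, followed by 4 h incubation. Medium removed and formazan dissolved in DMSO; absorbance at 570 nm. IC50 taken from dose-response curves, reported as mean ± SD.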
(In general: Tetrazolium assays rely on reduction of a dye to a coloured formazan, in cell work by metabolically active cells.)

Assay [1] is described as follows: Cytotoxicity against rat PC12 cells assessed as inhibition of cell growth after 72 hrs by MTT assay. The format is functional, cell-based. To be noted: PC-12, 72 h. The essentials: as §1

The IC50 is the concentration that gives 50% inhibition. Regarding `C/C=C1\CN(C=O)[C@H]2C[C@@]3(C(=O)N(OC)c4cc(OC)ccc43)[C@H]3C[C@@H]1[C@@H]2CO3`, the IC50 (in the assay on MCF7; in assay [1]) was over 50 µM each time.

Regarding `C/C=C1\CN2C(=O)[C@]3(c4ccc(OC)cc4/N=N/c4cc(OC)ccc4[C@@]45C[C@H]6[C@H]7CO[C@@H]4C[C@H]7/C(=C/C)CN6C5=O)C[C@H]2[C@H]2CO[C@@H]3C[C@@H]12`, the IC50 in the assay on MCF7 is 38.4 µM; in assay [1] it was over 50 µM.

Consider `C/C=C1\CN(C(=O)N2C/C(=C\C)[C@@H]3C[C@H]4OC[C@@H]3[C@@H]2C[C@@]42C(=O)N(OC)c3cc(OC)ccc32)[C@H]2C[C@@]3(C(=O)N(OC)c4ccccc43)[C@H]3C[C@@H]1[C@@H]2CO3`, for which the values for the concentration for half-maximal inhibition (IC50) (in the assay with MCF7; in assay [1]) were over 50 µM and 16.1 µM, respectively.

In the case of `C/C=C1\CN2C(=O)[C@]3(c4ccc(OC)cc4N)C[C@H]2[C@H]2CO[C@@H]3C[C@@H]12`, the IC50 (in the assay with MCF7; in assay [1]) was over 50 µM in each case.

As to `C/C=C1\CN2C(=O)[C@]3(c4ccc(OC)cc4NOC)C[C@H]2[C@H]2CO[C@@H]3C[C@@H]12`, the IC50 (with MCF7; in assay [1]) was over 50 µM throughout.

Turning to `C/C=C1\CN[C@H]2C[C@@]3(C(=O)N(OC)c4cc(OC)ccc43)[C@H]3C[C@@H]1[C@@H]2CO3`, the IC50 (in the assay with MCF7; in assay [1]) was over 50 µM throughout.

Turning to `C/C=C1\CN[C@H]2C[C@@]3(C(=O)N(OC)c4ccccc43)[C@H]3C[C@@H]1[C@@H]2CO3`, the half-maximal inhibitory concentration (IC50) (in the assay with MCF7; in assay [1]) was over 50 µM each time.
